In ChEMBL document CHEMBL1135654, “Antitumor agents. 1. Synthesis, biological evaluation, and molecular modeling of 5H-pyrido[3,2-a]phenoxazin-5-one, a compound with potent antiproliferative activity” (J Med Chem, 2002):
Starred links: 1 amine or outer side, 2 acyl side, 3 side chain; linkers in the order of their positions; H or OH if unused. Positions of bridges follow the written chain, without caps; N, C: chain ends. Non-standard residues stand in square brackets, D forms with d. Residues, ends and D or L forms follow the SMILES beside them. Chains are numbered I, II in the order given. Actinocin(1to9) = Cc1c2oc3c(C)ccc(C(=O)[*:2])c3nc-2c(C(=O)[*:1])c(N)c1=O; NMeV = CN[C@H](C(=O)O)C(C)C; Sar = CNCC(=O)O

How the values were obtained:
CCRF-SB [1] = assay: Antitumor activity against human acute B-lymphoblastic leukemia CCRF-SB cells; format: functional, cell-based
Procedure, shortened: (§1)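 Leukemia/lymphoma cells in exponential growth resuspended at 1 × 10^5 cells/mL in RPMI 1640 (10% FCS, antibiotics) with serial dilutions of drug (DMSO stock 200 µM diluted in medium). Viability by MTT after 96 h at 37 °C, 5% CO2. Growth expressed as % of untreated controls; IC50 by linear regression. Controls underwent ≥3 rounds of multiplication. Mean of three independent determinations.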

[2] = (§2) Cytotoxicity for Peripheral blood Lymphocytes; format: functional; conditions: Homo sapiens
Procedure, shortened: (§3)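 Human PBL from HIV-negative donors, isolated on Ficoll-Hypaque. Resting cells (1 × 10^6/mL) exposed up to 3 days to serial drug dilutions, washed, PHA-stimulated 24 h, diluted to 1 × 10^5/mL with PHA and IL-2, viability read after 6 days at 37 °C. Alternatively, PBL stimulated with PHA (2.5 µg/mL) 24 h, then grown with PHA, IL-2 (50 U/mL) and drug, and viable cells counted at day 6. Mean ± SD, three experiments.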

5637 = assay: Antitumor activity against human bladder carcinoma 5637 cells; format: functional, cell-based
Procedure, shortened: (§4)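 Solid-tumor cells in exponential growth seeded at 5 × 10^4 cells/mL in their own medium with 10% FCS, allowed to adhere 16 h, then serially diluted drug added (DMSO stock 200 µM diluted in medium). MTT viability read 4 days later, 37 °C, 5% CO2. IC50 by linear regression from % of untreated control growth. Three independent determinations.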

[3] = as §2; format: functional; conditions: Homo sapiens; procedure, shortened: as §3; remark: listed apart in the source
C8166 = assay: Antitumor activity against […] human acute T-lymphoblastic leukemia C8166 cells; format: functional, cell-based; procedure, shortened: as §1
WIL2-NS = assay: Anti tumor activity against human splenic B-lympho blastoid Wil2-NS cells; format: functional, cell-based; procedure, shortened: as §1
MT4 [4] = assay: Antitumor activity against […] human acute T-lymphoblastic leukemia MT-4 cells; format: functional, cell-based; procedure, shortened: as §1
SK-MEL-28 = assay: Antitumor activity against human skin melanoma […] cells; format: functional, cell-based; procedure, shortened: as §4
CCRF-CEM [5] = assay: Antitumor activity against human acute T-lymphoblastic leukemia CCRF-CEM cells; format: functional, cell-based; procedure, shortened: as §1
ACHN = assay: Antitumor activity against human renal adenocarcinoma ACHN cells; format: functional, cell-based; procedure, shortened: as §4
HepG2 = assay: Antitumor activity against human hepatocellular carcinoma HepG2 cells; format: functional, cell-based; procedure, shortened: as §4
CRL-7065 cell line = assay: Antitumor activity against human foreskin fibroblasts CRL7065 cells; format: functional, cell-based; procedure, shortened: as §4
SK-MES-1 = assay: Antitumor activity against human lung squamous carcinoma SK-MES-1 cells; format: functional, cell-based; procedure, shortened: as §4
MCF7 = assay: Antitumor activity against human breast adenocarcinoma MCF-7 cells; format: functional, cell-based; procedure, shortened: as §4
HT-29 = assay: Antitumor activity against human colon adenocarcinoma HT-29 cells; format: functional, cell-based; procedure, shortened: as §4
[6] = Compound concentration required to reduce the cell proliferation of Wild type and Drug- resistant human nasopharyngeal carcinoma KB cells by 50%; format: functional, cell-based
Procedure, shortened: (§5)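 Cells seeded at 5 × 10^4 cells/mL, adhered 16 h, exposed to serial drug dilutions; MTT after 4 days. IC50 by linear regression versus untreated controls; mean ± SD of three independent determinations.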

[7] = Effect on the proliferation Wild -type and Drug- resistant KB subclones passaged uM; format: functional, Homo sapiens; procedure, shortened: as §5
[8] = Compound concentration required to reduce the cell proliferation of Wild type and Drug- resistant KB subclones passaged in the presence of doxorubicin 0.09 uM by 50%; format: functional; conditions: Homo sapiens; procedure, shortened: as §5
MT4 [9] = assay: Antitumor activity against human CD4+T cells expressing the TAT gene of HTLV-1 MT-4 cells; format: functional, cell-based; procedure, shortened: as §1
[10] = system: Panel leukemia (Carcinoma cell lines); assay: (§6) Cytotoxicity for lymphoblastoid cell lines; format: functional; conditions: Homo sapiens
MOLT-4 = assay: Antitumor activity against human acute T-lymphoblastic leukemia MOLT-4 cells; format: functional, cell-based
[11] = Compound concentration required to reduce the cell proliferation of Wild type and drug-resistant KB subclones passaged in the presence of etoposide 7 uM by 50%; format: functional; conditions: Homo sapiens; procedure, shortened: as §5
DU-145 = assay: Antitumor activity against human prostate carcinoma DU145 cells; format: functional, cell-based; procedure, shortened: as §4
G-361 = assay: Antitumor activity against human skin melanoma G-361 cells; format: functional, cell-based; procedure, shortened: as §4
HEp-2 [12] = assay: Antitumor activity against larynx carcinoma Hep-2 cells; format: functional, cell-based; conditions: Homo sapiens; procedure, shortened: as §4
Raji = assay: Antitumor activity against human Burkitt lym phoma Raji cells; format: functional, cell-based; procedure, shortened: as §1
HeLa [13] = assay: Antitumor activity against cervix carcinoma Hela cells; format: functional, cell-based; conditions: Homo sapiens; procedure, shortened: as §4
HEp-2 [14] = assay: Compound concentration required to reduce the cell proliferation of larynx carcinoma cells by 50%, using MTT method.; format: functional, cell-based; conditions: Homo sapiens; procedure, shortened: as §4
CCRF-SB [15] = assay: Compound concentration required to reduce the cell proliferation of human acute B-lymphoblastic leukemia CCRF-SB cells by 50%, using MTT method.; format: functional, cell-based; procedure, shortened: as §1
CCRF-CEM [16] = assay: Compound concentration required to reduce the cell proliferation of human acute T-lymphoblastic leukemia CCRF-CEM cells by 50%, using MTT method.; format: functional, cell-based; procedure, shortened: as §1
MT4 [17] = assay: Compound concentration required to reduce the cell proliferation of human CD4+T cells by 50%, using MTT method.; format: functional, cell-based; procedure, shortened: as §1
HeLa [18] = assay: Compound concentration required to reduce the cell proliferation of cervix carcinoma Hela cells by 50%, using MTT method.; format: functional, cell-based; conditions: Homo sapiens; procedure, shortened: as §4
[19] = Effect on the proliferation wild-type and drug-resistant KB subclones passaged uM; format: functional, Homo sapiens; procedure, shortened: as §5
Lymphoblastoid cell = assay: as §6; format: functional; conditions: Homo sapiens

SMILES | IC50 (CCRF-SB [1]) | CC50 [2] | CC50 [3] | IC50 (C8166) | IC50 (MT4 [4]) | IC50 (SK-MEL-28) | IC50 (CCRF-CEM [5]) | IC50 (ACHN) | IC50 (HepG2) | IC50 (CRL-7065 cell line) | IC50 (SK-MES-1) | IC50 (HT-29) | IC50 [6] | IC50 [7] | IC50 [8] | IC50 (MT4 [9]) | IC50 [11] | IC50 (DU-145) | IC50 (G-361) | IC50 (HEp-2 [12]) | other results
Cc1c2oc3c(C)ccc(C(=O)N[C@@H]4C(=O)N[C@H](C(C)C)C(=O)N5CCC[C@H]5C(=O)N(C)CC(=O)N(C)[C@@H](C(C)C)C(=O)O[C@@H]4C)c3nc-2c(C(=O)N[C@@H]2C(=O)N[C@H](C(C)C)C(=O)N3CCC[C@H]3C(=O)N(C)CC(=O)N(C)[C@@H](C(C)C)C(=O)O[C@@H]2C)c(N)c1=O [DACTINOMYCIN] (I: T[dV]P[Sar][NMeV] / II: T[dV]P[Sar][NMeV]; ester I:1-I:C, II:1-II:C; linker I:N-II:N via Actinocin(1to9)) | 2 nM | 5 nM | 2 nM | 0.8 nM | 1 nM | 2 nM | 1 nM | 5 nM | 10 nM | 7 nM | 4 nM | 6 nM | 5 nM | 50 nM | 200 nM | 1 nM | 200 nM | 8 nM | 1 nM | 4 nM | IC50 5637: 3 nM; IC50 (WIL2-NS): 3 nM; IC50 (MCF7): 6 nM; CC50 [10]: 3 nM; IC50 (MOLT-4): 1 nM; IC50 (Raji): 2 nM; IC50 (HeLa [13]): 8 nM
CC(=O)c1c2nc3c(C(C)=O)cccc3oc-2cc(=O)c1N |  |  |  |  |  |  |  |  |  |  |  |  |  |  |  |  |  |  |  |  | IC50 (HEp-2 [14]): 1500 nM; IC50 (CCRF-SB [15]): 500 nM; IC50 (CCRF-CEM [16]): 900 nM; IC50 (MT4 [17]): 1800 nM; IC50 (HeLa [18]): 2000 nM
CC(=O)Nc1cc2nc3ccccc3oc-2cc1=O |  |  |  |  |  |  |  |  |  |  |  |  |  |  |  |  |  |  |  |  | IC50 (HEp-2 [14]): 1400 nM; IC50 (CCRF-SB [15]): 3600 nM; IC50 (CCRF-CEM [16]): > 50000 nM; IC50 (MT4 [17]): 9500 nM; IC50 (HeLa [18]): 8200 nM
COc1cc([C@@H]2c3cc4c(cc3[C@@H](O[C@@H]3O[C@@H]5CO[C@@H](C)O[C@H]5[C@H](O)[C@H]3O)[C@H]3COC(=O)[C@H]23)OCO4)cc(OC)c1O [ETOPOSIDE] |  |  |  |  |  |  |  |  |  |  |  |  | 600 nM |  | > 20000 nM |  | > 20000 nM |  |  |  | IC50 [19]: 6200 nM
COc1cccc2c1C(=O)c1c(O)c3c(c(O)c1C2=O)C[C@@](O)(C(=O)CO)C[C@@H]3O[C@H]1C[C@H](N)[C@H](O)[C@H](C)O1 [DOXORUBICIN] | 30 nM | 40 nM | 90 nM | 20 nM | 10 nM | 60 nM | 20 nM | 40 nM | 120 nM | 500 nM | 30 nM | 150 nM | 60 nM | 400 nM | 1800 nM | 10 nM | 2800 nM | 30 nM | 90 nM | 40 nM | CC50 (Lymphoblastoid cell): 20 nM; IC50 (Raji): 30 nM
